Test results reported in ChEMBL document CHEMBL1144465, “Role of acidic pH in the susceptibility of intraphagocytic methicillin-resistant Staphylococcus aureus strains to meropenem and cloxacillin” (Antimicrob Agents Chemother, 2007).
Values after ≈ are worked out from the molar mass of the structure shown. Active and inactive are the calls of the source. No cut-off for these calls is given here.

Assays:
Staphylococcus aureus [1] = assay: Antibacterial activity against methicillin-resistant Staphylococcus aureus 459 at pH 5.5; assay type: functional
Outline: (§1)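 MRSA clinical isolate 459 (penicillinase-negative, mecA-positive) grown in Mueller-Hinton broth with 2% NaCl; MIC determined in broth adjusted to pH 5.5 or 7.4, inoculum 10^6 CFU/ml of exponential-phase bacteria, 24-h incubation.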

Staphylococcus aureus [2] = assay: Antibacterial activity against methicillin-resistant Staphylococcus aureus 459 at pH 7.4; assay type: functional; outline: as §1
Staphylococcus aureus [3] = assay: Antimicrobial activity against methicillin-susceptible Staphylococcus aureus ATCC 25923 after phagocytosis by human THP1 macrophages assessed as reduction in bacterial count at pH 5.5 after 24 hrs; assay type: functional, organism-based; conditions: ATCC 25923, THP-1, 24 h
Staphylococcus aureus [4] = assay: Reversal bacterial susceptibility against methicillin-resistant Staphylococcus aureus ATCC 33591 after phagocytosis by human THP1 macrophages assessed as bacterial count in presence of 10 mM ammonium chloride after 24 hrs; assay type: functional, organism-based
Outline: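 Infected THP-1 macrophages (MRSA ATCC 33591) given 10 mM ammonium chloride after phagocytosis together with meropenem 50 mg/liter or cloxacillin 8 mg/liter (total drug), incubated 24 h; controls with gentamicin 0.5× MIC; CFU counted; means of three independent determinations.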

Staphylococcus aureus [5] = assay: Antimicrobial activity against methicillin-resistant Staphylococcus aureus ATCC 33591 after phagocytosis by human THP1 macrophages assessed as reduction in bacterial count after 24 hrs; conditions: ATCC 33591, THP-1, 24 h
Staphylococcus aureus [6] = assay: Antimicrobial activity against Staphylococcus aureus assessed as reduction in bacterial count at pH 5.5 after 24 hrs
Staphylococcus aureus [7] = assay: Antimicrobial activity against methicillin-susceptible Staphylococcus aureus ATCC 25923 after phagocytosis by human THP1 macrophages assessed as reduction in bacterial count after 24 hrs; assay type: functional, organism-based; conditions: ATCC 25923, THP-1, 24 h
Outline: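 THP-1 human macrophage-like cells allowed to phagocytose S. aureus for 1 h, then exposed 24 h to a wide range of extracellular total-drug concentrations; controls given gentamicin at 0.5× MIC. Response is log10 CFU change from original inoculum; Hill equation fitted by nonlinear regression for EC50, Emax and static concentration; means of three independent determinations.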

Staphylococcus aureus [8] = assay: Antimicrobial activity against methicillin-susceptible Staphylococcus aureus ATCC 25923 after phagocytosis by human THP1 macrophages assessed as reduction in bacterial count at pH 7.4 after 24 hrs; assay type: functional, organism-based; conditions: ATCC 25923, THP-1, 24 h
Staphylococcus aureus [9] = assay: Induction of mecA/16S rRNA ratio in methicillin-resistant Staphylococcus aureus ATCC 33591 at 0.5 times MIC at pH 7.4 after 5 hrs; assay type: functional
Staphylococcus aureus [10] = assay: Induction of mecA/16S rRNA ratio in methicillin-resistant Staphylococcus aureus ATCC 33591 at 0.5 times MIC at pH 5.5 after 5 hrs; assay type: functional
Staphylococcus aureus [11] = assay: Antimicrobial activity against methicillin-resistant Staphylococcus aureus […] after phagocytosis by human THP1 macrophages assessed as reduction in bacterial count at pH 7.4 after 24 hrs; assay type: functional, organism-based; conditions: THP-1, 24 h

| SMILES | MIC (Staphylococcus aureus [1]) [µg/mL] | MIC (Staphylococcus aureus [2]) [µg/mL] | EC50 (Staphylococcus aureus [3]) [µg/mL] | Activity (Staphylococcus aureus [4]) | EC50 (Staphylococcus aureus [5]) [µg/mL] | EC50 (Staphylococcus aureus [6]) [µg/mL] | EC50 (Staphylococcus aureus [7]) [µg/mL] | EC50 (Staphylococcus aureus [8]) [µg/mL] | Ratio (Staphylococcus aureus [9]) | Ratio (Staphylococcus aureus [10]) | EC50 (Staphylococcus aureus [11]) [µg/mL] |
| --- | --- | --- | --- | --- | --- | --- | --- | --- | --- | --- | --- |
| Cc1onc(-c2ccccc2)c1C(=O)N[C@@H]1C(=O)N2[C@@H]1SC(C)(C)[C@@H]2C(=O)O [OXACILLIN] | 0.03 (≈ 0.0747 µM) | 1 (≈ 2.49 µM) | – | – | – | – | – | – | – | – | – |
| C[C@@H](O)[C@H]1C(=O)N2C(C(=O)O)=C(S[C@@H]3CN[C@H](C(=O)N(C)C)C3)[C@H](C)[C@H]12 [MEROPENEM] | – | – | 0.2 (≈ 0.522 µM) | inactive | 0.16 (≈ 0.417 µM) | 0.33 (≈ 0.861 µM) | 0.14 (≈ 0.365 µM) | 0.29 (≈ 0.756 µM) | – | – | – |
| C[C@@H](O)[C@H]1C(=O)N2C(C(=O)O)=C(S[C@@H]3CN[C@H](C(=O)Nc4cccc(C(=O)O)c4)C3)[C@H](C)[C@H]12 [ERTAPENEM] | – | – | – | – | – | – | – | – | 0.79 | 0.67 | – |
| CC1(C)S[C@@H]2[C@H](NC(=O)Cc3ccccc3)C(=O)N2[C@H]1C(=O)O [PENICILLIN G] | 0.03 (≈ 0.0897 µM) | 0.25 (≈ 0.748 µM) | – | – | – | – | – | – | – | – | – |
| Cc1onc(-c2ccccc2Cl)c1C(=O)N[C@@H]1C(=O)N2[C@@H]1SC(C)(C)[C@@H]2C(=O)O [CLOXACILLIN] | 0.03 (≈ 0.0688 µM) | 0.125 (≈ 0.287 µM) | 0.22 (≈ 0.505 µM) | inactive | 0.23 (≈ 0.528 µM) | 0.07 (≈ 0.161 µM) | 0.27 (≈ 0.619 µM) | 0.35 (≈ 0.803 µM) | – | – | 16.9 (≈ 38.8 µM) |
